Results taken from ChEMBL document CHEMBL1153560, “In vitro activities of doripenem and six comparator drugs against 423 aerobic and anaerobic bacterial isolates from infected diabetic foot wounds” (2008).
Converted amounts (≈) assume the structure as drawn.

Assays:
Type in all cases: functional
[1] = system: Staphylococcus epidermidis; assay: Antibacterial activity against Staphylococcus epidermidis isolated from patient with diabetic foot infection after 18 to 24 hrs by broth microdilution method
Outline: (§1)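 Isolates were subcultured on Trypticase soy blood agar and tested by broth microdilution in cation-adjusted Mueller-Hinton broth. In-house trays of twofold drug dilutions were stored at −70°C. Overnight colonies gave a final inoculum of about 5 × 10^5 CFU/ml. Plates were read after 18 to 24 h at 37°C.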

Staphylococcus aureus [2] = assay: Antibacterial activity against methicillin-resistant Staphylococcus aureus isolated from patient with diabetic foot infection after 18 to 24 hrs by broth microdilution method
Outline: (§2)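 Isolates grown on Trypticase soy blood agar, then tested by broth microdilution in unsupplemented cation-adjusted Mueller-Hinton broth. In-house trays held serial twofold drug dilutions and were stored at −70°C. Overnight colonies were suspended to a final inoculum near 5 × 10^5 CFU/ml, and trays read after 18–24 h at 37°C. QC strains: S. aureus ATCC 29213, E. coli ATCC 25922.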

Staphylococcus aureus [3] = assay: Antibacterial activity against methicillin-sensitive Staphylococcus aureus isolated from patient with diabetic foot infection after 18 to 24 hrs by broth microdilution method
Outline: (§3)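 Subcultured on Trypticase soy blood agar, then broth microdilution in cation-adjusted Mueller-Hinton broth. Trays were made in-house with serial twofold drug dilutions and stored at −70°C. Inoculum was colonies from overnight growth, final approximately 5 × 10^5 CFU/ml. MIC was read after 18 to 24 h at 37°C. QC strains: S. aureus ATCC 29213 and E. coli ATCC 25922.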

Corynebacterium accolens [4] = assay: Antibacterial activity against Corynebacterium accolens isolated from patient with diabetic foot infection assessed as percent resistant isolates after 48 hrs by broth microdilution method
Outline: (§4)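 Isolates subcultured on Trypticase soy blood agar. Broth microdilution in cation-adjusted Mueller-Hinton broth with lysed horse blood, using in-house twofold dilution trays stored at −70°C. Inoculum from overnight colonies at about 5 × 10^5 CFU/ml final. Read after 18 to 24 h at 37°C, up to 48 h for some Corynebacterium strains.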

[5] = system: Staphylococcus epidermidis; assay: Antibacterial activity against Staphylococcus epidermidis isolated from patient with diabetic foot infection assessed as percent resistant isolates after 18 to 24 hrs by broth microdilution method
Outline: (§5)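 Aerobes subcultured on Trypticase soy blood agar, then broth microdilution in cation-adjusted Mueller-Hinton broth. Trays prepared in-house with twofold dilutions and stored at −70°C. Overnight colonies suspended to about 5 × 10^5 CFU/ml final. Read after 18 to 24 h at 37°C. QC strains included S. aureus ATCC 29213 and E. coli ATCC 25922.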

[6] = system: Corynebacterium aurimucosum; assay: Antibacterial activity against Corynebacterium aurimucosum isolated from patient with diabetic foot infection assessed as percent resistant isolates after 48 hrs by broth microdilution method; outline: as §4
Proteus vulgaris = assay: Antibacterial activity against Proteus vulgaris isolated from patient with diabetic foot infection assessed as percent resistant isolates after 18 to 24 hrs by broth microdilution method; outline: as §5
[7] = system: Corynebacterium amycolatum; assay: Antibacterial activity against Corynebacterium amycolatum isolated from patient with diabetic foot infection after 48 hrs by broth microdilution method
Outline: (§6)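 Isolates were subcultured on Trypticase soy blood agar. Broth microdilution used cation-adjusted Mueller-Hinton broth with lysed horse blood, in-house trays of twofold drug dilutions stored at −70°C. Colonies from overnight growth gave a final inoculum of about 5 × 10^5 CFU/ml. Trays were read after 18 to 24 h at 37°C, up to 48 h for some strains.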

Corynebacterium striatum = assay: Antibacterial activity against Corynebacterium striatum isolated from patient with diabetic foot infection assessed as percent resistant isolates after 48 hrs by broth microdilution method; outline: as §4
[8] = system: Streptococcus dysgalactiae subsp. equisimilis; assay: Antibacterial activity against Streptococcus dysgalactiae subsp. equisimilis isolated from patient with diabetic foot infection after 18 to 24 hrs by broth microdilution method
Outline: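 Streptococcal isolates were subcultured on Trypticase soy blood agar. Broth microdilution used cation-adjusted Mueller-Hinton broth with lysed horse blood, in in-house trays of serial twofold drug dilutions stored at −70°C. Overnight colonies were suspended to a final inoculum of approximately 5 × 10^5 CFU/ml. MIC was read after 18 to 24 h incubation at 37°C.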

Corynebacterium accolens [9] = assay: Antibacterial activity against Corynebacterium accolens isolated from patient with diabetic foot infection after 48 hrs by broth microdilution method; outline: as §6
[10] = system: Corynebacterium amycolatum; assay: Antibacterial activity against Corynebacterium amycolatum isolated from patient with diabetic foot infection assessed as percent resistant isolates after 48 hrs by broth microdilution method; outline: as §4
Corynebacterium jeikeium = assay: Antibacterial activity against Corynebacterium jeikeium isolated from patient with diabetic foot infection assessed as percent resistant isolates after 48 hrs by broth microdilution method; outline: as §4
[11] = system: Staphylococcus lugdunensis; assay: Antibacterial activity against Staphylococcus lugdunensis isolated from patient with diabetic foot infection after 18 to 24 hrs by broth microdilution method; outline: as §3
Staphylococcus aureus [12] = assay: Antibacterial activity against methicillin-resistant Staphylococcus aureus isolated from patient with diabetic foot infection assessed as percent resistant isolates after 18 to 24 hrs by broth microdilution method; outline: as §2
[13] = system: Staphylococcus haemolyticus; assay: Antibacterial activity against Staphylococcus haemolyticus isolated from patient with diabetic foot infection assessed as percent resistant isolates after 18 to 24 hrs by broth microdilution method
Corynebacterium simulans = assay: Antibacterial activity against Corynebacterium simulans isolated from patient with diabetic foot infection assessed as percent resistant isolates after 48 hrs by broth microdilution method; outline: as §4
Corynebacterium xerosis = assay: Antibacterial activity against Corynebacterium xerosis isolated from patient with diabetic foot infection assessed as percent resistant isolates after 48 hrs by broth microdilution method; outline: as §4
Providencia rettgeri [14] = assay: Antibacterial activity against Proteus rettgeri isolated from patient with diabetic foot infection assessed as percent resistant isolates after 18 to 24 hrs by broth microdilution method; outline: as §5
Enterobacter cloacae = assay: Antibacterial activity against Enterobacter cloacae isolated from patient with diabetic foot infection after 18 to 24 hrs by broth microdilution method; outline: as §1
Providencia rettgeri [15] = assay: Antibacterial activity against Proteus rettgeri isolated from patient with diabetic foot infection after 18 to 24 hrs by broth microdilution method; outline: as §1
Escherichia coli = assay: Antibacterial activity against Escherichia coli isolated from patient with diabetic foot infection after 18 to 24 hrs by broth microdilution method; outline: as §1
Klebsiella pneumoniae = assay: Antibacterial activity against Klebsiella pneumoniae isolated from patient with diabetic foot infection after 18 to 24 hrs by broth microdilution method; outline: as §1
Klebsiella oxytoca [16] = assay: Antibacterial activity against Klebsiella oxytoca isolated from patient with diabetic foot infection assessed as percent resistant isolates after 18 to 24 hrs by broth microdilution method; outline: as §5
Klebsiella oxytoca [17] = assay: Antibacterial activity against Klebsiella oxytoca isolated from patient with diabetic foot infection after 18 to 24 hrs by broth microdilution method; outline: as §1
Klebsiella aerogenes = assay: Antibacterial activity against Enterobacter aerogenes isolated from patient with diabetic foot infection after 18 to 24 hrs by broth microdilution method; outline: as §1
Pseudomonas aeruginosa = assay: Antibacterial activity against Pseudomonas aeruginosa isolated from patient with diabetic foot infection assessed as percent resistant isolates after 18 to 24 hrs by broth microdilution method; outline: as §5

Molecule CCC[C@@H]1C[C@@H](C(=O)N[C@@H]([C@H]2O[C@H](SC)[C@H](O)[C@@H](O)[C@H]2O)[C@H](C)Cl)N(C)C1 [CLINDAMYCIN] has an MIC50 [1] of 0.25 µg/mL (≈ 0.588 µM), an MIC90 [1] of over 64 µg/mL and an MIC50 (Staphylococcus aureus [2]) of 0.125 µg/mL (≈ 0.294 µM). The MIC90 (Staphylococcus aureus [2]) was over 64 µg/mL, the MIC50 (Staphylococcus aureus [3]) was 0.125 µg/mL (≈ 0.294 µM) and the MIC90 (Staphylococcus aureus [3]) was 0.25 µg/mL (≈ 0.588 µM). It also gave an Activity (Corynebacterium accolens [4]) of 78%, an Activity [5] of 33% and an Activity [6] of 100%. It also gave an Activity (Proteus vulgaris) of 0%, an MIC50 [7] of over 64 µg/mL and an MIC90 [7] of over 64 µg/mL. It also gave an Activity (Corynebacterium striatum) of 78%, an MIC50 [8] of 0.125 µg/mL (≈ 0.294 µM) and an MIC90 [8] of over 64 µg/mL. The MIC50 (Corynebacterium accolens [9]) was 2 µg/mL (≈ 4.71 µM), the MIC90 (Corynebacterium accolens [9]) was over 64 µg/mL and the Activity [10] was 100%. The Activity (Corynebacterium jeikeium) was 100%, the MIC50 [11] was 0.125 µg/mL (≈ 0.294 µM) and the MIC90 [11] was over 64 µg/mL. For the same molecule, the Activity (Staphylococcus aureus [12]) was 39%, the Activity [13] was 13% and the Activity (Corynebacterium simulans) was 78%. The Activity (Corynebacterium xerosis) was 78%.
C[C@@H](O)[C@H]1C(=O)N2C(C(=O)O)=C(S[C@@H]3CN[C@H](C(=O)Nc4cccc(C(=O)O)c4)C3)[C@H](C)[C@H]12 [ERTAPENEM] gave an MIC50 [1] of 2 µg/mL (≈ 4.21 µM), an MIC90 [1] of 8 µg/mL (≈ 16.8 µM) and an Activity (Providencia rettgeri [14]) of 0%. It also gave an MIC50 (Enterobacter cloacae) of 0.06 µg/mL (≈ 0.126 µM), an MIC90 (Enterobacter cloacae) of 0.5 µg/mL (≈ 1.05 µM) and an MIC50 (Providencia rettgeri [15]) of at most 0.015 µg/mL. It also gave an MIC90 (Providencia rettgeri [15]) of 0.25 µg/mL (≈ 0.526 µM), an MIC50 (Staphylococcus aureus [2]) of 2 µg/mL (≈ 4.21 µM) and an MIC90 (Staphylococcus aureus [2]) of over 32 µg/mL. It also gave an MIC50 (Escherichia coli) of at most 0.015 µg/mL, an MIC90 (Escherichia coli) of 0.06 µg/mL (≈ 0.126 µM) and an MIC50 (Klebsiella pneumoniae) of at most 0.015 µg/mL. For the same molecule, the MIC90 (Klebsiella pneumoniae) was at most 0.015 µg/mL, the Activity (Klebsiella oxytoca [16]) was 0% and the MIC50 (Staphylococcus aureus [3]) was 0.125 µg/mL (≈ 0.263 µM). The MIC90 (Staphylococcus aureus [3]) was 0.25 µg/mL (≈ 0.526 µM), the Activity [5] was 67% and the Activity (Proteus vulgaris) was 0%. The MIC50 [7] was 1 µg/mL (≈ 2.1 µM), the MIC90 [7] was 32 µg/mL (≈ 67.3 µM) and the MIC50 [8] was at most 0.015 µg/mL. The MIC90 [8] was at most 0.015 µg/mL, the MIC50 (Corynebacterium accolens [9]) was 0.5 µg/mL (≈ 1.05 µM) and the MIC90 (Corynebacterium accolens [9]) was 1 µg/mL (≈ 2.1 µM). The MIC50 (Klebsiella oxytoca [17]) was at most 0.015 µg/mL, the MIC90 (Klebsiella oxytoca [17]) was at most 0.015 µg/mL and the MIC50 [11] was 0.5 µg/mL (≈ 1.05 µM). The MIC90 [11] was 1 µg/mL (≈ 2.1 µM), the Activity (Staphylococcus aureus [12]) was 100% and the Activity [13] was 73%. For the same molecule, the MIC50 (Klebsiella aerogenes) was 0.06 µg/mL (≈ 0.126 µM) and the MIC90 (Klebsiella aerogenes) was 0.5 µg/mL (≈ 1.05 µM).
In the case of C[C@@H](O)[C@H]1C(=O)N2C(C(=O)O)=C(S[C@@H]3CN[C@H](C(=O)N(C)C)C3)[C@H](C)[C@H]12 [MEROPENEM], the MIC50 [1] is reported as 1 µg/mL (≈ 2.61 µM), the MIC90 [1] is reported as 4 µg/mL (≈ 10.4 µM) and the Activity (Providencia rettgeri [14]) is reported as 0%. It also gave an MIC50 (Enterobacter cloacae) of 0.06 µg/mL (≈ 0.156 µM), an MIC90 (Enterobacter cloacae) of 0.5 µg/mL (≈ 1.3 µM) and an Activity (Pseudomonas aeruginosa) of 7%. It also gave an MIC50 (Providencia rettgeri [15]) of 0.06 µg/mL (≈ 0.156 µM), an MIC90 (Providencia rettgeri [15]) of 0.125 µg/mL (≈ 0.326 µM) and an MIC50 (Staphylococcus aureus [2]) of 2 µg/mL (≈ 5.22 µM). For the same molecule, the MIC90 (Staphylococcus aureus [2]) was 16 µg/mL (≈ 41.7 µM), the MIC50 (Escherichia coli) was 0.03 µg/mL (≈ 0.0782 µM) and the MIC90 (Escherichia coli) was 0.03 µg/mL (≈ 0.0782 µM). The MIC50 (Klebsiella pneumoniae) was 0.03 µg/mL (≈ 0.0782 µM), the MIC90 (Klebsiella pneumoniae) was 0.06 µg/mL (≈ 0.156 µM) and the Activity (Klebsiella oxytoca [16]) was 0%. It also gave an MIC50 (Staphylococcus aureus [3]) of 0.06 µg/mL (≈ 0.156 µM), an MIC90 (Staphylococcus aureus [3]) of 0.125 µg/mL (≈ 0.326 µM) and an Activity (Corynebacterium accolens [4]) of 0%. The Activity [5] was 67%, the Activity [6] was 20% and the Activity (Proteus vulgaris) was 0%. The Activity (Corynebacterium striatum) was 0%, the MIC50 [8] was at most 0.015 µg/mL and the MIC90 [8] was at most 0.015 µg/mL. The MIC50 (Corynebacterium accolens [9]) was 0.125 µg/mL (≈ 0.326 µM), the MIC90 (Corynebacterium accolens [9]) was 0.25 µg/mL (≈ 0.652 µM) and the Activity [10] was 7%. It also gave an Activity (Corynebacterium jeikeium) of 20%, an MIC50 (Klebsiella oxytoca [17]) of 0.03 µg/mL (≈ 0.0782 µM) and an MIC90 (Klebsiella oxytoca [17]) of 0.06 µg/mL (≈ 0.156 µM). It also gave an MIC50 [11] of 0.25 µg/mL (≈ 0.652 µM), an MIC90 [11] of 0.5 µg/mL (≈ 1.3 µM) and an Activity (Staphylococcus aureus [12]) of 100%. The Activity [13] was 73%, the Activity (Corynebacterium simulans) was 0% and the MIC50 (Klebsiella aerogenes) was 0.06 µg/mL (≈ 0.156 µM). It also gave an MIC90 (Klebsiella aerogenes) of 0.5 µg/mL (≈ 1.3 µM) and an Activity (Corynebacterium xerosis) of 0%.
